Results: ChEMBL document CHEMBL3098041, “Synthesis and anticancer evaluation of 3-substituted quinolin-4-ones and 2,3-dihydroquinolin-4-ones” (Bioorg Med Chem, 2014)
pIC50: −log10 of the molar value.

Assays:
[1] = system: DU-145; test: Cytotoxicity against human DU145 cells assessed as cell viability at 25 uM after 72 hrs by Alamar blue assay; type: functional; settings: DU-145, 72 h, read-out: Activity
How it was run: (§1)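 Cells were grown in DMEM with 10% FBS at 37 °C, 5% CO2, humidified. Log-phase cells were seeded in 96-well plates at a fixed density and allowed to adhere for 24 h. Compound or vehicle-only control was added to duplicate wells at one fixed concentration for 72 h. Alamar Blue fluorescence was read (ex 555, em 585 nm) as % viability (0% = total growth inhibition). Assays were run in triplicate.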

[2] = Cytotoxicity against human H460 cells assessed as cell viability at 25 uM after 72 hrs by Alamar blue assay; type: functional; settings: NCI-H460, 72 h, read-out: Activity; how it was run: as §1
[3] = system: HT-29; test: Cytotoxicity against human HT-29 cells assessed as cell viability at 25 uM after 72 hrs by Alamar blue assay; type: functional; settings: HT-29, 72 h, read-out: Activity; how it was run: as §1
[4] = system: MCF7; test: Cytotoxicity against human MCF7 cells assessed as cell viability at 25 uM after 72 hrs by Alamar blue assay; type: functional; settings: MCF7, 72 h, read-out: Activity; how it was run: as §1
[5] = system: A-431; test: Cytotoxicity against human A431 cells assessed as cell viability at 25 uM after 72 hrs by Alamar blue assay; type: functional; settings: A-431, 72 h, read-out: Activity; how it was run: as §1
[6] = Cytotoxicity against human H460 cells assessed as cell viability after 72 hrs by Alamar blue assay; type: functional, cell-based; settings: NCI-H460, 72 h
How it was run: (§2)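 This was a dose–response Alamar Blue assay run in triplicate. Cells were kept in DMEM with 10% FBS (37 °C, 5% CO2, humidified). Log-phase cells were plated at a fixed density in 96-well plates and left to adhere for 24 h. Compound or vehicle was added to duplicate wells. After 72 h exposure, metabolic activity was measured by fluorescence (ex 555, em 585 nm).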

[7] = system: MCF7; test: Cytotoxicity against human MCF7 cells assessed as cell viability after 72 hrs by Alamar blue assay; type: functional, cell-based; settings: MCF7, 72 h; how it was run: as §2
[8] = system: DU-145; test: Cytotoxicity against human DU145 cells assessed as cell viability after 72 hrs by Alamar blue assay; type: functional, cell-based; settings: DU-145, 72 h; how it was run: as §2
[9] = system: A-431; test: Cytotoxicity against human A431 cells assessed as cell viability after 72 hrs by Alamar blue assay; type: functional, cell-based; settings: A-431, 72 h; how it was run: as §2
[10] = system: MRC5; test: Cytotoxicity against human MRC5 cells assessed as cell viability after 72 hrs by Alamar blue assay; type: cell-based; settings: MRC5, 72 h; how it was run: as §2
[11] = system: HT-29; test: Cytotoxicity against human HT-29 cells assessed as cell viability after 72 hrs by Alamar blue assay; type: functional, cell-based; settings: HT-29, 72 h; how it was run: as §2

Compound | viability at 25 µM [1] | viability at 25 µM [2] | viability at 25 µM [3] | viability at 25 µM [4] | viability at 25 µM [5] | pIC50 [6] | pIC50 [7] | pIC50 [8] | pIC50 [9] | pIC50 [10] | pIC50 [11]
COc1cc(O)c2c(c1)NCC(c1ccccc1)C2=O (stereo not given) | 81.6% | 78% | 90.8% | 83.2% | 90.8% | – | – | – | – | – | –
COc1cc(OC)c2c(=O)c(-c3ccc(Br)cc3)c[nH]c2c1 | 74.8% | 33.5% | 26.2% | 35.3% | 69.1% | – | – | – | – | – | –
COc1cc(OC)c2c(=O)c(-c3ccc(F)cc3)c[nH]c2c1 | 88.7% | 86% | 114% | – | 103% | – | – | – | – | – | –
COc1cc(OC)c2c(=O)c(-c3ccc(C)cc3)c[nH]c2c1 | 76.6% | 53.8% | 102% | – | 89.9% | – | – | – | – | – | –
COc1cc(OC)c2c(=O)c(-c3cccc(Br)c3)c[nH]c2c1 | 71.8% | 43.9% | 37.8% | – | 66.5% | – | – | – | – | – | –
COc1ccc([C@H]2CNc3cc(OC)cc(OC)c3C2=O)cc1 | 91.1% | 94.3% | 106% | 85.1% | 89.6% | – | – | – | – | – | –
COc1cc2c(c(OC)c1)C(=O)[C@@H](c1ccccc1)CN2 | 95.4% | 87.6% | 98.8% | 83.6% | 98.3% | – | – | – | – | – | –
O=C1c2c(O)cc(O)cc2NCC1c1ccccc1 (stereo not given) | 83.1% | 74.5% | 98.5% | 121% | 98.5% | – | – | – | – | – | –
COc1cc(O)c2c(=O)c(-c3ccc(Br)cc3)c[nH]c2c1 | 73.5% | 65.5% | 29.2% | 52.6% | 104% | – | – | – | – | – | –
COc1cc(O)c2c(=O)c(-c3ccc(F)cc3)c[nH]c2c1 | 43.4% | 38.9% | 31.2% | – | 71.4% | – | – | – | – | – | –
COc1cc(O)c2c(=O)c(-c3ccc(C)cc3)c[nH]c2c1 | 85.1% | 50.7% | 29.6% | – | 76.5% | – | – | – | – | – | –
COc1cc(O)c2c(=O)c(-c3cccc(Br)c3)c[nH]c2c1 | 10% | 2% | 14.1% | – | 1% | 5.04 | 4.66 | 5.02 | 5.26 | 5.17 | 5.44
COc1ccc(C2CNc3cc(OC)cc(O)c3C2=O)cc1 (stereo not given) | 106% | 94.1% | 97.3% | 85.7% | 108% | – | – | – | – | – | –
